Assay results published in ChEMBL document CHEMBL5653631, “A Potent and Selective ULK1 Inhibitor Suppresses Autophagy and Sensitizes Cancer Cells to Nutrient Stress” (iScience, 2018).
Blank lines part the entries; values can stand above or below the compound they belong to.

Assays:
[1] = molecular target: Serine/threonine-protein kinase MAK (Homo sapiens) (UniProt P20794); assay: Inhibition of human recombinant MAK at 500 nM in presence of ATP by radiometric assay relative to control
[2] = molecular target: Mitogen-activated protein kinase kinase kinase 9 (Homo sapiens) (UniProt P80192); assay: Inhibition of human recombinant MLK1 at 500 nM related to control ULK1
[3] = molecular target: Casein kinase II subunit alpha (Homo sapiens) (UniProt P68400); assay: Inhibition of human recombinant CK2a1 at 500 nM in presence of ATP by radiometric assay relative to control
[4] = molecular target: Serine/threonine-protein kinase Nek4 (Homo sapiens) (UniProt P51957); assay: Inhibition of human recombinant NEK4 at 500 nM related to control ULK1
[5] = molecular target: T1, Myotonin-protein kinase (Homo sapiens) (UniProt Q09013); assay: Inhibition of human recombinant DMPK1 at 500 nM related to control ULK1
T1 sequence (whole entry): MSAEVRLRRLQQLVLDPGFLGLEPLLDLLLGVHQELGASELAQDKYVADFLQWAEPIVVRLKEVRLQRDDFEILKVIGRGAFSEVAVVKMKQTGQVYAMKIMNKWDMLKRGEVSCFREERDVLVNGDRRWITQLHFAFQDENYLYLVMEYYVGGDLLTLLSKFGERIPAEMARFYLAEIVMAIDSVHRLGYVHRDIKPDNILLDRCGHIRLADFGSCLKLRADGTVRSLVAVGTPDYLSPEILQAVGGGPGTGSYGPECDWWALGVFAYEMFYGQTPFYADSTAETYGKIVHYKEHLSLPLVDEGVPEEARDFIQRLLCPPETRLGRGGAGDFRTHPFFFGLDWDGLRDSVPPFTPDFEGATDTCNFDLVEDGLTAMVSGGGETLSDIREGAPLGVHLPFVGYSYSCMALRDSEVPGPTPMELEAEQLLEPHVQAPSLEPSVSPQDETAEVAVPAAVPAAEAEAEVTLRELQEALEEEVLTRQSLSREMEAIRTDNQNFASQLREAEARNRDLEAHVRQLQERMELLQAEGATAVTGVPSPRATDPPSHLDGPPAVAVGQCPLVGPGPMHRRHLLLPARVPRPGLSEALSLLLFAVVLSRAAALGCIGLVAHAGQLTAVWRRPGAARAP

[6] = molecular target: T2, Ephrin type-B receptor 4 (Homo sapiens) (UniProt P54760); assay: Inhibition of human recombinant EphB4 at 15 nM in presence of ATP by radiometric assay relative to control
T2 sequence (whole entry): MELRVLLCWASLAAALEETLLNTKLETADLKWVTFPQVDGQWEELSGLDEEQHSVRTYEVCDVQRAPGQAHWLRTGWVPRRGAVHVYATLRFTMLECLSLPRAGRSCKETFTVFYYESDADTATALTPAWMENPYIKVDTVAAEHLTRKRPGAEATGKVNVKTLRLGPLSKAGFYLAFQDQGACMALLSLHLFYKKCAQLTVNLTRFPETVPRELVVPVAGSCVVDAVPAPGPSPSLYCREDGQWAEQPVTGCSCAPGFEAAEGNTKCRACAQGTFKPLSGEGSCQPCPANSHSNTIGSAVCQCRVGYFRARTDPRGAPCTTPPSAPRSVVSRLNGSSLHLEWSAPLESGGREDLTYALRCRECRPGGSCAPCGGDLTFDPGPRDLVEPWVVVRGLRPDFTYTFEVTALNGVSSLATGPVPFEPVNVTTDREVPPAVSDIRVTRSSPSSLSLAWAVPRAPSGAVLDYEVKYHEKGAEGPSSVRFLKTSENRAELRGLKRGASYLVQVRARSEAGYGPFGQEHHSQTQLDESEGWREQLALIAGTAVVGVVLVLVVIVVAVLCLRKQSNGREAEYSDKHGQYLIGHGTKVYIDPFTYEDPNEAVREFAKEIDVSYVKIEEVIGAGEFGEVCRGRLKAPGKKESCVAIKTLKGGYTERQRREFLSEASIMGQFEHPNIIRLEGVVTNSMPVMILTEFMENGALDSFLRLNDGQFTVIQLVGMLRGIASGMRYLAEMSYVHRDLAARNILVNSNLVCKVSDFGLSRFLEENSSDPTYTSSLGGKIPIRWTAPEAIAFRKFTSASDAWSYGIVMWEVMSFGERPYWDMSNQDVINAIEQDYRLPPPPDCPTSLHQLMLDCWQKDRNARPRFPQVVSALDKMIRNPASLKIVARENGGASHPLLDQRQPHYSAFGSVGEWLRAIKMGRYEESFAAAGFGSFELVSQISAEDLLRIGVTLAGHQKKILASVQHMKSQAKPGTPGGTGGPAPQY

[7] = molecular target: Interferon-induced, double-stranded RNA-activated protein kinase (Homo sapiens) (UniProt P19525); assay: Inhibition of human recombinant PKR at 15 nM related to control ULK1
[8] = molecular target: T3, Testis-specific serine/threonine-protein kinase 3 (Homo sapiens) (UniProt Q96PN8); assay: Inhibition of human recombinant TSSK3 at 15 nM related to control ULK1
T3 sequence (whole entry): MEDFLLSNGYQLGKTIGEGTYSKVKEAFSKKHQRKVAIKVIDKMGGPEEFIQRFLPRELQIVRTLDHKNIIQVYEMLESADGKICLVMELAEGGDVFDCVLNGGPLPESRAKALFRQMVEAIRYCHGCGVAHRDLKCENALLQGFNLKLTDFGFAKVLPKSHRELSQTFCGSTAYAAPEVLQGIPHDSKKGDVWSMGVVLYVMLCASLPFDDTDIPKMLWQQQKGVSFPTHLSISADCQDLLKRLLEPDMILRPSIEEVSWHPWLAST

[9] = molecular target: Insulin-like growth factor 1 receptor (Homo sapiens) (UniProt P08069); assay: Inhibition of human recombinant IGF1R at 40 nM in presence of ATP by radiometric assay relative to control
[10] = molecular target: 5'-AMP-activated protein kinase catalytic subunit alpha-2 (Homo sapiens) (UniProt P54646); assay: Inhibition of human recombinant AMPKa2 at 40 nM in presence of ATP by radiometric assay relative to control
How it was run: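 Panel of 327 recombinant human kinases, each assayed in vitro by radiometric activity assay in duplicate at a single inhibitor concentration per compound, chosen with reference to its ULK1 inhibition. Activity remaining was expressed as percent of vehicle control, and percent inhibition was calculated as 100 minus percent activity remaining.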

Serine/threonine-protein kinase Nek4 (Homo sapiens), sequence (P51957 whole entry, looked up): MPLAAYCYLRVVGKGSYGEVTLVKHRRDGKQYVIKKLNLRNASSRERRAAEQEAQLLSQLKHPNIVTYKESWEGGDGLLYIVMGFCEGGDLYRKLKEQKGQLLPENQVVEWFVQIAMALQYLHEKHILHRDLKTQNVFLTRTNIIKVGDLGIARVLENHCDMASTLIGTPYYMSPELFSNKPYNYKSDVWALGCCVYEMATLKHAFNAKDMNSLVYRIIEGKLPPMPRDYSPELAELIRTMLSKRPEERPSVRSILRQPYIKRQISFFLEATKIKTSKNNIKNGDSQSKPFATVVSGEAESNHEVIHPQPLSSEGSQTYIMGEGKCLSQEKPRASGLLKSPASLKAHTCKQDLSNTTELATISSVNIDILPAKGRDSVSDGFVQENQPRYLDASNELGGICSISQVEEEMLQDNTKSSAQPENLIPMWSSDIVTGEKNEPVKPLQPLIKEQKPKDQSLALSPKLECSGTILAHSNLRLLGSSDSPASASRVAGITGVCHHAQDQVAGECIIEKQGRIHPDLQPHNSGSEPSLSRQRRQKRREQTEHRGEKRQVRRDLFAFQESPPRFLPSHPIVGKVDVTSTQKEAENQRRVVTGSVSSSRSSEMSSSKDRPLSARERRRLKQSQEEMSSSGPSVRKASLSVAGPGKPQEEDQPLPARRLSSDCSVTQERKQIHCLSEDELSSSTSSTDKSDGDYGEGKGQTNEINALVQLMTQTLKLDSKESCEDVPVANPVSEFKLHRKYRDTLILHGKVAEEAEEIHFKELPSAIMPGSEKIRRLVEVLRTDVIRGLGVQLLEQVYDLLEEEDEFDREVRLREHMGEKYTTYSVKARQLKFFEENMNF
Insulin-like growth factor 1 receptor (Homo sapiens), sequence (P08069 31-736 limits assumed): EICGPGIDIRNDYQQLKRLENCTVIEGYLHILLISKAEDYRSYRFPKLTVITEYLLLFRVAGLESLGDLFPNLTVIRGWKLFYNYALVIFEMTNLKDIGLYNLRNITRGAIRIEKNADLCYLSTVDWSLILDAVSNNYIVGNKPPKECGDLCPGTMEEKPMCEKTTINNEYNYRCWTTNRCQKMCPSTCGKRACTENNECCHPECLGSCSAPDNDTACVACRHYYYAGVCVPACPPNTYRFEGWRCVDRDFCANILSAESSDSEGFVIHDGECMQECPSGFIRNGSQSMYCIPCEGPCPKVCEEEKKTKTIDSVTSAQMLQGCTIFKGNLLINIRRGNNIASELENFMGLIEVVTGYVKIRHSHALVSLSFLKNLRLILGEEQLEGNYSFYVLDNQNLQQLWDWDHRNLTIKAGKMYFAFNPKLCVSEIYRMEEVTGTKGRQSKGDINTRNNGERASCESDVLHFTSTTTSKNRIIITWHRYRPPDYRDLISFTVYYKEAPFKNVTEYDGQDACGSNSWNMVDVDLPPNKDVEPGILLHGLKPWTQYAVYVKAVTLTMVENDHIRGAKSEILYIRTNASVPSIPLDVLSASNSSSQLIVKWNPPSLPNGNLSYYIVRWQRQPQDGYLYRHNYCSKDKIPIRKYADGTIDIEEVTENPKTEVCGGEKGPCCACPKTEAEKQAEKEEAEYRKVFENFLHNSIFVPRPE
Insulin-like growth factor 1 receptor (Homo sapiens), sequence (P08069 741-1367 limits assumed): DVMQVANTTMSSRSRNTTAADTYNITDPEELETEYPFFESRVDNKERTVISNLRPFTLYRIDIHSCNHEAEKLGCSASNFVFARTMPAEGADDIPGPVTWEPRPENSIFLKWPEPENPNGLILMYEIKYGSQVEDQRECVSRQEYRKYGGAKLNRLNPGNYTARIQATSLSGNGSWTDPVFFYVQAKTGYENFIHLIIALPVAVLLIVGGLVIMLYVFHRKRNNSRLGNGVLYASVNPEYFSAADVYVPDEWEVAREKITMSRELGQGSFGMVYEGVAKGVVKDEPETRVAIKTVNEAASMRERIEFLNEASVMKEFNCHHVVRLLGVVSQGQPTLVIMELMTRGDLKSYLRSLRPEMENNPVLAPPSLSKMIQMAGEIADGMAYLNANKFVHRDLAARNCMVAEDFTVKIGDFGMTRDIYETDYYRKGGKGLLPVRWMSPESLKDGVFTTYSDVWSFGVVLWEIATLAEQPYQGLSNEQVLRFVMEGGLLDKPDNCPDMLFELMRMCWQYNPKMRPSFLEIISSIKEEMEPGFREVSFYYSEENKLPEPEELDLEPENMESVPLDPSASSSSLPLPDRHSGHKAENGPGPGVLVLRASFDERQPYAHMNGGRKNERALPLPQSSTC
Serine/threonine-protein kinase MAK (Homo sapiens), sequence (P20794 whole entry, looked up): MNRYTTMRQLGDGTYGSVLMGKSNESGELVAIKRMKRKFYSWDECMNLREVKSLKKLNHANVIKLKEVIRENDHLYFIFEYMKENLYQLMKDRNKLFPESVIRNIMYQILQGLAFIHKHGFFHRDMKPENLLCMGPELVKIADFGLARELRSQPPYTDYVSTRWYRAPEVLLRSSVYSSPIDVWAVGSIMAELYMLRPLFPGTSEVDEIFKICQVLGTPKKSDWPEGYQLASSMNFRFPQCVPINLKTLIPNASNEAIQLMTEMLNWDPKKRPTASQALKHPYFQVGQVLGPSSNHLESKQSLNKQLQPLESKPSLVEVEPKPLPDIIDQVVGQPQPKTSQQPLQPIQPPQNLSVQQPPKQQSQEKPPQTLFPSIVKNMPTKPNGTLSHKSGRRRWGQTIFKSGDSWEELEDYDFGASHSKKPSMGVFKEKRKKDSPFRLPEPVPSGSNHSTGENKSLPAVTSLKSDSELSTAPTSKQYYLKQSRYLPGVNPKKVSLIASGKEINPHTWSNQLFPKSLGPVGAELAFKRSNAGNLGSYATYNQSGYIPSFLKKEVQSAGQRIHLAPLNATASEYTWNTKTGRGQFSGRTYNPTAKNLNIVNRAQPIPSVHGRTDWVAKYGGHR
Interferon-induced, double-stranded RNA-activated protein kinase (Homo sapiens), sequence (P19525 whole entry): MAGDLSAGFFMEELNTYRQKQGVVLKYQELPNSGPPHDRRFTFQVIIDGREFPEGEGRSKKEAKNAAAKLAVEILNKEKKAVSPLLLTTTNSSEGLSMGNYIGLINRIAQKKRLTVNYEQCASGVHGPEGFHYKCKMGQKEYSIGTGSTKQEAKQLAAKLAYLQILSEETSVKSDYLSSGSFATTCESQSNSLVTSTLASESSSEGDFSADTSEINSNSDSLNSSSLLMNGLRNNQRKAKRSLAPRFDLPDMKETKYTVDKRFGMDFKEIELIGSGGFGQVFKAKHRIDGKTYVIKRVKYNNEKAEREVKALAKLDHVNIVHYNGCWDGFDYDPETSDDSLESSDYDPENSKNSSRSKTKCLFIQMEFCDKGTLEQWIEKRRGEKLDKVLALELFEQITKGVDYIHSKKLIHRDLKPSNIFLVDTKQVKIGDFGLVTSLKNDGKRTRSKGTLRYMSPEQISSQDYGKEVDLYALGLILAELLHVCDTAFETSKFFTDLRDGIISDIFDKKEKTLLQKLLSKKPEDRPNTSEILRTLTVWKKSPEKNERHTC
5'-AMP-activated protein kinase catalytic subunit alpha-2 (Homo sapiens), sequence (P54646 whole entry, looked up): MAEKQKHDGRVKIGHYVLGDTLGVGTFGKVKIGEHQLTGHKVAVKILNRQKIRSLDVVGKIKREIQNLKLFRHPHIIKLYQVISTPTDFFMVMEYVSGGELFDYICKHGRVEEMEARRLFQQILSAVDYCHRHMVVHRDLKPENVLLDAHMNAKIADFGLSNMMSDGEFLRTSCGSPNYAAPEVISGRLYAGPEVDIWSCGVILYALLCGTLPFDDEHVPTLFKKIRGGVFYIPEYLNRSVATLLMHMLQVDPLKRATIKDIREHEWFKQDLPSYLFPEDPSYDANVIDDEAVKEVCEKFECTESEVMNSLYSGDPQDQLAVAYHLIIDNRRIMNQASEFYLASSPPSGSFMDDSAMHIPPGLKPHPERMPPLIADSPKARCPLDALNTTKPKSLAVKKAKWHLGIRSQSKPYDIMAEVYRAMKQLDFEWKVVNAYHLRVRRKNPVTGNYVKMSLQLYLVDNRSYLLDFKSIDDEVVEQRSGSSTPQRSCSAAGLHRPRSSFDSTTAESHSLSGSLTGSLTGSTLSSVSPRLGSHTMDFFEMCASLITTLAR
Casein kinase II subunit alpha (Homo sapiens), sequence (P68400 whole entry, looked up): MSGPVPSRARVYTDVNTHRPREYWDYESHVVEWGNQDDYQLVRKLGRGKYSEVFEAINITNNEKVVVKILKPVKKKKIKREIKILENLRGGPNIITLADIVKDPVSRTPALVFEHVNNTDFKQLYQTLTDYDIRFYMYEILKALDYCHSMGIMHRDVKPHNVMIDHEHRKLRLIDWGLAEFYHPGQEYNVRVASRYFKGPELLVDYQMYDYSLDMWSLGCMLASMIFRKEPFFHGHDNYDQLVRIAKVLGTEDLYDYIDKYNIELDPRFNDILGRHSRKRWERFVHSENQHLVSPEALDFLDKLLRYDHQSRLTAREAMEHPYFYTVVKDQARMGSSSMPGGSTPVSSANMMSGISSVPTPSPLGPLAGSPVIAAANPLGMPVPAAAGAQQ

- inhibition [1]: 36%
- fold change (FC) [2]: 1.18
- inhibition [3]: 14%
- fold change (FC) [4]: 0.31
- fold change (FC) [5]: 0
Structure (SMILES): CNC(=O)c1ccccc1Oc1nc(Nc2cc(OC)c(OC)c(OC)c2)ncc1Br

- inhibition [6]: 3%
- fold change (FC) [7]: 0.02
- fold change (FC) [8]: 0.16
Structure (SMILES): CC(C)[C@H](NC(=O)c1cc(-c2cnn3cc(-c4ccc(OCCN5CCCCC5)cc4)cnc23)cs1)C(F)(F)F

- inhibition [9]: 0%
- inhibition [10]: 7%
Structure (SMILES): O=C(N[C@@H](C1CC1)C(F)(F)F)c1cc(-c2cnn3cc(-c4ccc(F)cc4)cnc23)cs1
